Results published in article PMC9064382 (RSC Advances, 2019).

Legend:
Assay type in all cases: in vitro ADME
hOATP1B1 = target: T1, hOATP1B1 (Homo sapiens, UniProt Q9Y6L6)
T1 sequence (Q9Y6L6 1-691): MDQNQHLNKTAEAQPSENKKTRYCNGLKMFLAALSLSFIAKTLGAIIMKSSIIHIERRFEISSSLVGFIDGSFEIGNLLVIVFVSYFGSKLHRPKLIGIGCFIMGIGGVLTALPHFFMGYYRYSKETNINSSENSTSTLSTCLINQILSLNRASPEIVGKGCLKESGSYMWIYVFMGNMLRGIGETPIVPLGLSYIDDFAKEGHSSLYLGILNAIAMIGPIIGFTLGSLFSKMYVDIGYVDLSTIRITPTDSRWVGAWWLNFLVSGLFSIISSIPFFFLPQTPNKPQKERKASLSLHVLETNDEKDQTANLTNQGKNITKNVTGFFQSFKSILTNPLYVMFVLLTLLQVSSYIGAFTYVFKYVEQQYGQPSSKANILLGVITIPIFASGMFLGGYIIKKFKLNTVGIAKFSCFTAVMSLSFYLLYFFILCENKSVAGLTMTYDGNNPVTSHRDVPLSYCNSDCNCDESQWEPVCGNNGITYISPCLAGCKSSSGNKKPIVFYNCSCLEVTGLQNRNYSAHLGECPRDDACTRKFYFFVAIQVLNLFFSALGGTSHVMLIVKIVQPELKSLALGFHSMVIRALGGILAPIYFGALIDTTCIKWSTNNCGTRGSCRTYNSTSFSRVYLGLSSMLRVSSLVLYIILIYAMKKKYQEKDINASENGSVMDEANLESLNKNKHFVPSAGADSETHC

hOATP2B1 = target: T2, hOATP2B1 (Homo sapiens, UniProt O94956)
T2 sequence (O94956 1-709): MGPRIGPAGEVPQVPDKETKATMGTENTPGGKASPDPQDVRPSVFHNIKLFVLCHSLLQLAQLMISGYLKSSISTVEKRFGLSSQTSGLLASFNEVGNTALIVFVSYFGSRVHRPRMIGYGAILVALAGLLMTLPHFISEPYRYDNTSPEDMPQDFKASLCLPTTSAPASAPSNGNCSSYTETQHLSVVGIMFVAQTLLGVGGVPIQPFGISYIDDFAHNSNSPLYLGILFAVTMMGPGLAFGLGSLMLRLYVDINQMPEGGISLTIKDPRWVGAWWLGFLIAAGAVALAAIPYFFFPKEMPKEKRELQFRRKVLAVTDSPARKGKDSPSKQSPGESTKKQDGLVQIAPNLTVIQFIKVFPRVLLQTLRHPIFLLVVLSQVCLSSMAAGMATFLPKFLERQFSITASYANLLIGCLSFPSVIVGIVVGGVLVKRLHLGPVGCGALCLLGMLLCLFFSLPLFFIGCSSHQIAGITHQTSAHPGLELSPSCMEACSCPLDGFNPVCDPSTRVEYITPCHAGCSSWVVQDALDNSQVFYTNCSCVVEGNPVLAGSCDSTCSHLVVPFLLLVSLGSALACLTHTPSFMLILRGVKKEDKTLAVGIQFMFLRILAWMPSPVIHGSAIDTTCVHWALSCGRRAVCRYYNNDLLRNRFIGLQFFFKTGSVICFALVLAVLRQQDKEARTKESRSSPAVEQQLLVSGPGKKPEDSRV
Method in brief: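 Transfected and mock cells were incubated 2 min at 37 °C with 200 nmol L−1 3H-ES plus test compound. The screen used a single 100 μmol L−1 concentration with reference inhibitors as positive controls, giving an inhibition rate (n = 3, mean ± sd). […] DMSO was <0.2%. Cells were stopped with cold DPBS, rinsed three times, lysed in 0.1 mol L−1 NaOH and counted by scintillation (dpm).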

hOCT2 = target: T3, hOCT2 (Homo sapiens, UniProt O15244); assay: Inhibition of 14C-TEA uptake in hOCT2-transfected cells by liquorice ingredients; settings: 5 min
T3 sequence (O15244 1-555): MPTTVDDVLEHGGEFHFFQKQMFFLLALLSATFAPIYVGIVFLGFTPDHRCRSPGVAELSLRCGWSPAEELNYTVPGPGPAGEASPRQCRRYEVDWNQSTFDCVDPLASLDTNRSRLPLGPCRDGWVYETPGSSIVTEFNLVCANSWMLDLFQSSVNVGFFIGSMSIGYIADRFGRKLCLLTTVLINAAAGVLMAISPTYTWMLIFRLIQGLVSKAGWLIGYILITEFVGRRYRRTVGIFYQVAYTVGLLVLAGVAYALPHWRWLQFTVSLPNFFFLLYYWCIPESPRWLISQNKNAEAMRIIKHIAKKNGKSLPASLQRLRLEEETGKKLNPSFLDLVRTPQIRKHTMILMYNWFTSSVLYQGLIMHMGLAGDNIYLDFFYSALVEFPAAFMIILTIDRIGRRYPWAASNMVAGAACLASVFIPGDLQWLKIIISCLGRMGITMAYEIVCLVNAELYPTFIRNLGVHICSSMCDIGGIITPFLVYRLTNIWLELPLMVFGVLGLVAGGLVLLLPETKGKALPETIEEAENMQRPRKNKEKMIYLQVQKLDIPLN

IC50 (hOATP1B1; read-out: IC50 on hOATP1B1, 3H-ES probe, 2 min): 1270 nM | inhibition of hOATP1B1 (hOATP1B1; screening at 100 μm): strong inhibitors | IC50 (hOATP2B1; read-out: IC50 on hOATP2B1, 3H-ES probe, 2 min): 1090 nM | inhibition of hOATP2B1 (hOATP2B1; screening at 100 μm): strong inhibitors | inhibitory rate on hOCT2 (hOCT2; 100 μm, 5 μmol L^−1 14C-TEA): 91.76% | IC50 (hOCT2; read-out: IC50 on hOCT2, 14C-TEA probe): 6610 nM
Structure (SMILES): C=CC(C)(C)c1cc(/C=C/C(=O)c2ccc(O)cc2)c(OC)cc1O [licochalcone A]
